Assay results published in ChEMBL document CHEMBL2346577, “Isolation, structure, and biological activity of Phaeofungin, a cyclic lipodepsipeptide from a Phaeosphaeria sp. Using the Genome-Wide Candida albicans Fitness Test” (J Nat Prod, 2013).
≈ marks a conversion by molar mass, not a printed value. Calls of active or inactive are those of the source. No cut-off for these calls is given here. Numbered stars: 1 amine (or outer) side, 2 acyl side, 3 side chain; on linkers, the order of the positions; unused ones are H or OH. Bridge positions count the residues as written; N and C are the ends. Square brackets hold non-standard residues; d marks the D form. Peptide text beside a SMILES is read from it. * marks the point of attachment. ξ: configuration not given here. X2 = CCCCCCCCCCCCC(C)C(CC(=O)[*:1])O[*:2]; X1 = CCCCCCCCCCCCC(C)(O)C(O)CC(=O)*; ξhSer = NC(CCO)C(=O)O

Key:
Candida albicans [1] = experiment: Induction of ATP release from cytoplasm of Candida albicans isolate 2323 at >MIC by Promega Bactiter Glo assay; type: functional, organism-based
Method in brief: (§1)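 ATP leaking from fungal cells exposed to compound was measured by BacTiter Glo luminescence per manufacturer's instructions, in parallel with whole-cell growth inhibition across a concentration series. Release was referenced to basal ATP release in the assay and to total ATP release for each strain.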

Candida albicans [2] = experiment: Induction of ATP release from cytoplasm of Candida albicans SC5314 at >MIC by Promega Bactiter Glo assay; type: functional, organism-based; method in brief: as §1
Candida albicans [3] = experiment: Antifungal activity against Candida albicans expressing CRZ1 deletion mutant assessed as inhibition of fungal growth; type: functional, organism-based
Candida albicans [4] = experiment: Antifungal activity against Candida albicans expressing CMD1 deletion mutant assessed as inhibition of fungal growth; type: functional, organism-based
Candida albicans [5] = experiment: Induction of ATP release from cytoplasm of Candida albicans SC5314 at 0.1 to 25 ug/ml by Promega Bactiter Glo assay; type: functional, organism-based
Method in brief: (§2)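 Release of cytoplasmic ATP from whole C. albicans cells (strains 2323 and SC5314) exposed to compound, measured with the BacTiter Glo luminescence kit per manufacturer's instructions. Read alongside whole-cell growth inhibition in the same strains, and compared with basal ATP release and total releasable ATP for each strain.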

Candida albicans [6] = experiment: Antifungal activity against Candida albicans expressing DIP5 deletion mutant assessed as inhibition of fungal growth; type: functional, organism-based
Candida albicans [7] = experiment: Induction of ATP release from cytoplasm of Candida albicans isolate 2323 at 0.1 to 25 ug/ml by Promega Bactiter Glo assay; type: functional, organism-based; method in brief: as §2
Candida albicans [8] = experiment: Antifungal activity against Candida albicans MY1055 assessed as inhibition of fungal growth after 24 hrs; type: functional; conditions: MY1055, 24 h
Method in brief: (§3)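 Broth dilution against each fungal strain. Inoculum 10^5 CFU/mL, compound in 2-fold serial dilution in growth medium at 37 °C. MIC is the lowest concentration inhibiting visible growth; MIC80 (prominent inhibition, MEC for Aspergillus) also read. Incubation 24 h, except 48 h for A. fumigatus.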

Candida albicans [9] = experiment: Antifungal activity against Candida albicans MY1055 assessed as inhibition of fungal growth after 24 hrs in presence of 50% mouse serum; type: functional; conditions: MY1055, 24 h
Candida tropicalis = experiment: Antifungal activity against Candida tropicalis MY1012 assessed as inhibition of fungal growth after 24 hrs; type: functional; conditions: MY1012, 24 h; method in brief: as §3
Pichia kudriavzevii = experiment: Antifungal activity against Candida krusei ATCC 6258 assessed as inhibition of fungal growth after 24 hrs; type: functional; conditions: ATCC 6258, 24 h; method in brief: as §3
Clavispora lusitaniae = experiment: Antifungal activity against Candida lusitaniae MY1396 assessed as inhibition of fungal growth after 24 hrs; type: functional; conditions: MY1396, 24 h
Method in brief: (§4)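 Whole-cell growth assay with incubation of 24 h for most strains, 48 h for A. fumigatus and 96 h for T. mentagrophytes. MIC is the lowest concentration inhibiting visible growth. MIC80 is prominent growth inhibition, also called MEC for Aspergillus.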

Candida parapsilosis = experiment: Antifungal activity against Candida parapsilosis ATCC 22019 assessed as inhibition of fungal growth after 24 hrs; type: functional; conditions: Lodderomyces parapsilosis, ATCC 22019, 24 h; method in brief: as §3
Aspergillus fumigatus [10] = experiment: Antifungal activity against Aspergillus fumigatus MF5668 assessed as inhibition of fungal growth after 48 hrs in presence of 50% human serum; type: functional; conditions: MF5668, 48 h; method in brief: as §4
Aspergillus fumigatus [11] = experiment: Antifungal activity against Aspergillus fumigatus MF5668 assessed as inhibition of fungal growth after 48 hrs; type: functional; conditions: MF5668, 48 h; method in brief: as §3
[12] = tested on: Trichophyton mentagrophytes; experiment: Antifungal activity against Trichophyton mentagrophytes MF7004 assessed as inhibition of fungal growth after 96 hrs; type: functional; conditions: MF7004, 96 h; method in brief: as §4
Staphylococcus aureus = experiment: Antimicrobial activity against Staphylococcus aureus MB2865 assessed as inhibition of microbial growth after 24 hrs; type: functional; conditions: MB2865, 24 h
Nakaseomyces glabratus = experiment: Antifungal activity against Candida glabrata MY1381 assessed as inhibition of fungal growth after 24 hrs; type: functional; conditions: MY1381, 24 h; method in brief: as §3
Mus musculus [13] = experiment: Toxicity in DBA/2N mouse assessed as induction of lethality at 6.25 mg/kg, ip; type: organism-based; set-up: dose 6.25 mg/kg, route intraperitoneal; conditions: in vivo
Mus musculus [14] = experiment: Toxicity in DBA/2N mouse assessed as induction of lethality at >12.5 mg/kg, ip; type: organism-based; conditions: in vivo
Candida albicans [15] = experiment: Induction of ATP release from cytoplasm of Candida albicans SC5314 at 0.2 to 50 ug/ml by Promega Bactiter Glo assay; type: functional, organism-based; method in brief: as §2
Candida albicans [16] = experiment: Antifungal activity against Candida albicans expressing AUR+/- gene assessed as inhibition of fungal growth; type: functional, organism-based
Candida albicans [17] = experiment: Antifungal activity against Candida albicans expressing RTA1+/- gene assessed as inhibition of fungal growth; type: functional, organism-based
Candida albicans [18] = experiment: Induction of ATP release from cytoplasm of Candida albicans isolate 2323 at 0.2 to 50 ug/ml by Promega Bactiter Glo assay; type: functional, organism-based; method in brief: as §2

| SMILES | Activity (Candida albicans [1]) | Activity (Candida albicans [2]) | growth inhibition (GI) (Candida albicans [3]) | growth inhibition (GI) (Candida albicans [4]) | growth inhibition (GI) (Candida albicans [6]) | MIC (Candida albicans [8]) | MIC (Candida albicans [9]) | MIC (Candida tropicalis) | MIC (Pichia kudriavzevii) | MIC (Clavispora lusitaniae) | MIC (Candida parapsilosis) | MIC (Aspergillus fumigatus [10]) | MIC (Aspergillus fumigatus [11]) | MIC [12] | MIC (Staphylococcus aureus) | MIC (Nakaseomyces glabratus) | further results |
| --- | --- | --- | --- | --- | --- | --- | --- | --- | --- | --- | --- | --- | --- | --- | --- | --- | --- |
| C[C@@H]1[C@H](O)[C@@H](C)/C=C/C=C/C=C/C=C/C=C/C=C/C=C/[C@H](O[C@@H]2O[C@H](C)[C@@H](O)[C@H](N)[C@@H]2O)C[C@@H]2O[C@](O)(C[C@@H](O)C[C@@H](O)[C@H](O)CC[C@@H](O)C[C@@H](O)CC(=O)O[C@H]1C)C[C@H](O)[C@H]2C(=O)O | inactive | inactive |  |  |  |  |  |  |  |  |  |  |  |  |  |  |  |
| CCCCCCCCCCCCC(C)C1CC(=O)N[C@@H](C)C(=O)NC(CCO)C(=O)N[C@@H](CCC(=O)O)C(=O)NCC(=O)N[C@@H](CO)C(=O)N[C@H](CC(N)=O)C(=O)N[C@H]([C@H](C)O)C(=O)NC(CCO)C(=O)O1 (some centres undefined) (A[ξhSer]EGS[dN][dT][ξhSer]; linker N-C via X2) |  |  | Active | Active | inactive |  |  |  |  |  |  |  |  |  |  |  | Activity (Candida albicans [5]): inactive; Activity (Candida albicans [7]): inactive |
| CCCCCCCCCCCCC(C)(O)C(O)CC(=O)N[C@@H](CO)C(=O)N[C@@H](C)C(=O)N[C@@H](CC(=O)O)C(=O)N[C@@H](C)C(=O)N[C@@H](CO)C(=O)N[C@@H](CO)C(=O)N[C@H](C(=O)O)[C@@H](C)O (some centres undefined) (X1-SADASST-OH) |  |  |  |  |  | > 32 µg/mL | > 32 µg/mL | > 32 µg/mL | > 32 µg/mL | > 32 µg/mL | > 32 µg/mL | > 32 µg/mL | > 32 µg/mL | > 32 µg/mL | > 32 µg/mL | > 32 µg/mL |  |
| CC[C@H](C)C[C@H](C)CCCCCCCCC(=O)N[C@H]1C[C@@H](O)[C@@H](NCCN)NC(=O)[C@@H]2[C@@H](O)CCN2C(=O)[C@H]([C@H](O)CCN)NC(=O)[C@H]([C@H](O)[C@@H](O)c2ccc(O)cc2)NC(=O)[C@@H]2C[C@@H](O)CN2C(=O)[C@H]([C@@H](C)O)NC1=O [CASPOFUNGIN] | Active | Active |  |  |  | 0.5 µg/mL (≈ 0.457 µM) | 0.25 µg/mL |  | 1 µg/mL (≈ 0.915 µM) | < 0.03 µg/mL | 0.5 µg/mL (≈ 0.457 µM) | 32 µg/mL | 32 µg/mL (≈ 29.3 µM) | 32 µg/mL (≈ 29.3 µM) | > 32 µg/mL | 0.25 µg/mL (≈ 0.229 µM) |  |
| CCCCCCCCCCCC(C)(O)C1CC(=O)N[C@@H](CO)C(=O)N[C@H](C)C(=O)N[C@H](CC(=O)O)C(=O)N[C@@H](C)C(=O)N[C@H](CO)C(=O)N[C@H](CO)C(=O)N[C@H]([C@@H](C)O)C(=O)O1 (some centres undefined) [PHAEOFUNGIN] |  |  | inactive | inactive | inactive | 32 µg/mL (≈ 36 µM) | > 32 µg/mL | > 32 µg/mL | > 32 µg/mL | 32 µg/mL (≈ 36 µM) | > 32 µg/mL | > 32 µg/mL | 16 µg/mL (≈ 18 µM) | 4 µg/mL (≈ 4.49 µM) | > 32 µg/mL | > 32 µg/mL | Activity (Mus musculus [13]): Non-toxic; MIC80 (Candida albicans [8]): 16 µg/mL (≈ 18 µM); MIC80 (Pichia kudriavzevii): 32 µg/mL (≈ 36 µM); Activity (Mus musculus [14]): Dose-dependent effect; MIC80 (Candida parapsilosis): 32 µg/mL (≈ 36 µM); Activity (Candida albicans [15]): Active; minimal effective concentration (Aspergillus fumigatus [11]; read-out: MEC): 8 µg/mL; growth inhibition (GI) (Candida albicans [16]): Active; growth inhibition (GI) (Candida albicans [17]): Active; Activity (Candida albicans [18]): Active |
